pIC50: −log10 of the molar value. The source made the active and inactive calls. The rule behind the calls is not given here.
Tests used:
MOLT-4 = assay: Antiproliferative activity against human MOLT4 cells after 2 days by coulter counter analysis; assay type: functional, cell-based; conditions: MOLT-4, 48 h
HeLa [1] = assay: Antiproliferative activity against human HeLa cells after 2 days by coulter counter analysis; assay type: functional, cell-based; conditions: 48 h
How it was run: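 Cells suspended at 300,000–500,000 cells/mL and mixed 1:1 with diluted compound. Incubated at 37 °C for two days, then counted with a Coulter counter. IC50 is the concentration inhibiting proliferation by 50%, as mean ± SE from dose-response curves of at least three independent experiments.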

[2] = Inhibition of bovine brain tubulin polymerization after 20 mins by turbidimetry; set-up: species or system Bos taurus
How it was run: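 Purified bovine brain tubulin at 10 µM was preincubated with compound in glutamate buffer at 30 °C, then cooled to 0 °C and GTP added. Samples were warmed to 30 °C in a recording spectrophotometer and assembly followed by turbidity.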

LoVo [3] = assay: Antiproliferative activity against human LoVo cells after 72 hrs by MTT assay; assay type: functional, cell-based
How it was run: (§1)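 Cells seeded at 8 × 10³ per well in complete medium and exposed to a range of compound concentrations at 37 °C for 72 h. Viability read by MTT test. IC50 taken as the concentration inhibiting proliferation by 50%.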

LoVo [4] = assay: Antiproliferative activity against doxorubicin-resistant human LoVo cells after 72 hrs by MTT assay; assay type: functional, cell-based; how it was run: as §1
CCRF-CEM [5] = assay: Antiproliferative activity against human CEM cells after 72 hrs by MTT assay; assay type: functional, cell-based; how it was run: as §1
[6] = Antiproliferative activity against human vinblastine-resistant CEM/VBL100 cells after 72 hrs by MTT assay; assay type: functional, cell-based; conditions: CEM/VBL100, 72 h; how it was run: as §1
A549 [7] = assay: Antiproliferative activity against human A549 cells after 72 hrs by MTT assay; assay type: functional, cell-based; conditions: A549, 72 h; how it was run: as §1
HeLa [8] = assay: Cell cycle arrest in human HeLa cells at G2/M phase after 24 hrs by propidium iodide staining-based flow cytometry; assay type: functional
How it was run: (§2)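 HeLa cells treated for 24 h over 0.06–0.5 µM. Cells fixed in ice-cold 70% ethanol, lysed with buffer containing RNase A and 0.1% Triton X-100, and stained with PI. DNA content read by flow cytometry, including the sub-G1 fraction. Mean ± SEM of three independent experiments.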

HeLa [9] = assay: Cell cycle arrest in human HeLa cells assessed as decrease in cell accumulation in G1 phase after 24 hrs by propidium iodide staining-based flow cytometry; assay type: functional; how it was run: as §2
HeLa [10] = assay: Cell cycle arrest in human HeLa cells assessed as decrease in cell accumulation in S phase at 0.5 uM after 24 hrs by propidium iodide staining-based flow cytometry; assay type: functional; how it was run: as §2
HeLa [11] = assay: Induction of cell cycle arrest at G2/M phase in human HeLa cells assessed as increase in cyclin B1 expression at 0.25 to 5 uM after 24 hrs by Western blot analysis; assay type: functional, cell-based
How it was run: (§3)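 HeLa cells treated for 24 or 48 h were washed in cold PBS and lysed on ice for 30 min. Lysates were cleared at 15,000 × g, run on SDS-PAGE and blotted. Membranes were probed 2 h at room temperature with antibodies to the target protein, then peroxidase secondary and ECL. Blots were reprobed for β-actin as loading control.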

HeLa [12] = assay: Induction of cell cycle arrest at G2/M phase in human HeLa cells assessed as decrease in cyclin B1 expression at 0.25 to 5 uM after 48 hrs by Western blot analysis; assay type: functional, cell-based; how it was run: as §3
HeLa [13] = assay: Induction of cell cycle arrest at G2/M phase in human HeLa cells assessed as partial recovery in Cdc2 phosphorylation at Tyr15 at 0.25 to 5 uM after 48 hrs by Western blot analysis; assay type: functional, cell-based; how it was run: as §3
HeLa [14] = assay: Induction of apoptosis in human HeLa cells assessed as accumulation of late apoptotic cells after 24 hrs by Annexin-V-FITC/propidium iodide staining-based flow cytometric analysis; assay type: functional, cell-based
How it was run: (§4)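 HeLa cells treated for 24 or 48 h, then labelled with annexin-V-FITC and PI. Analysed by flow cytometry with excitation at 488 nm and emission at 525 nm (FITC) and 585 nm (PI). Quadrants scored as live, early apoptotic, late apoptotic or necrotic. Mean ± SEM of four independent experiments.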

HeLa [15] = assay: Induction of apoptosis in human HeLa cells assessed as accumulation of necrotic cells after 24 hrs by Annexin-V-FITC/propidium iodide staining-based flow cytometric analysis; assay type: functional, cell-based; how it was run: as §4
HeLa [16] = assay: Induction of apoptosis in human HeLa cells assessed as accumulation of necrotic cells after 48 hrs by Annexin-V-FITC/propidium iodide staining-based flow cytometric analysis; assay type: functional, cell-based; how it was run: as §4
HeLa [17] = assay: Induction of apoptosis in human HeLa cells assessed as loss of mitochondrial membrane potential after 24 to 48 hrs by JC1 staining-based flow cytometric analysis; assay type: functional, cell-based
How it was run: (§5)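 After 24 or 48 h treatment, HeLa cells were trypsinized and resuspended in HBSS with JC-1 (1 µM). Incubated 10 min at 37 °C, washed, and read by flow cytometry for red (590 nm) aggregate versus green (530 nm) monomer. Mean ± SEM of three experiments.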

HeLa [18] = assay: Induction of apoptosis in human HeLa cells assessed as loss of mitochondrial membrane potential at 0.25 to 5 uM by JC1 staining-based flow cytometric analysis; assay type: functional, cell-based; conditions: TDE = time-dependent effect; how it was run: as §5
HeLa [19] = assay: Induction of apoptosis in human HeLa cells assessed as ROS production at 0.25 to 5 uM after 24 to 48 hrs by hydroethidine-staining-based flow cytometric analysis; assay type: functional, cell-based
How it was run: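 HeLa cells treated 24 or 48 h, trypsinized and resuspended in HBSS containing HE (2.5 µM) or H₂DCFDA (0.1 µM). Incubated 10 min at 37 °C, resuspended in HBSS, and ROS read by flow cytometry. Mean ± SEM of three independent experiments.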

HeLa [20] = assay: Induction of apoptosis in human HeLa cells assessed as PARP cleavage at 0.25 to 5 uM by Western blot analysis; assay type: functional, cell-based; conditions: TDE = time-dependent effect; how it was run: as §3
HT-29 [21] = assay: Cytotoxicity against human HT-29 cells; assay type: functional, cell-based
HT-29 [22] = assay: Antitumor activity against human HT-29 cells xenografted in BALB/c nude mouse assessed as reduction in tumor mass at 100 mg/kg, ip administered 3 times per week for 1 week; assay type: functional, organism-based; set-up: dose 100 mg/kg
Mus musculus [23] = assay: Toxicity in nude BALB/c mouse xenografted with human HT-29 cells assessed as organism mortality at 100 mg/kg, ip administered 3 times per week for 1 week measured on day 7; assay type: organism-based; set-up: dose 100 mg/kg, route intraperitoneal; conditions: in vivo, 168 h
How it was run: (§6)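 HT-29 cells in log phase, suspended at 1 × 10⁷ cells/mL in serum-free RPMI 1640, 0.2 mL injected subcutaneously into the back of nude mice. At about 300 mm³, mice were randomised to vehicle or treatment groups (six per group). The compound was given in DMSO by i.p. injection at 0.01 mL/g body weight. Body weight was recorded on set days; mice were euthanised after 23 days.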

Mus musculus [24] = assay: Toxicity in BALB/c nude mouse xenografted with human HT-29 cells assessed as organism mortality at 100 mg/kg, ip administered 3 times per week for 1 week measured on day 19; assay type: organism-based; set-up: dose 100 mg/kg, route intraperitoneal; conditions: in vivo, 168 h; how it was run: as §6
CCRF-CEM [25] = assay: Ratio of IC50 for vinblastine-resistant human CEM/VBL100 cells to IC50 for human CEM cells; assay type: functional
A549 [26] = assay: Ratio of IC50 for taxol-resistant human A549-T12 cells to IC50 for human A549 cells; assay type: functional
HeLa [27] = assay: Induction of apoptosis in human HeLa cells assessed as caspase-3 activation at 0.25 to 5 uM by flow cytometry; conditions: TDE = time-dependent effect

COc1cc(C(=O)c2sc(N3CCCC3)nc2N)cc(OC)c1OC
pIC50 (MOLT-4): 6.59 | pIC50 (HeLa [1]): 6.47 | pIC50 [2]: 5.89 | pIC50 (LoVo [3]): 7.00 | pIC50 (LoVo [4]): 6.37 | pIC50 (CCRF-CEM [5]): 7.70 | pIC50 [6]: 8.00 | pIC50 (A549 [7]): 7.43 | Activity (HeLa [8]): Dose-dependent effect | Activity (HeLa [9]): Dose-dependent effect | Activity (HeLa [10]): Active | Activity (HeLa [11]): Active | Activity (HeLa [12]): inactive | Activity (HeLa [13]): inactive | Activity (HeLa [14]): Dose-dependent effect | Activity (HeLa [15]): Dose-dependent effect | Activity (HeLa [16]): Active | Activity (HeLa [17]): Dose-dependent effect | Activity (HeLa [18]): tde | Activity (HeLa [19]): Active | Activity (HeLa [20]): tde | pIC50 (HT-29 [21]): 7.70 | Activity (HT-29 [22]): Active | Activity (Mus musculus [23]): Toxic | Activity (Mus musculus [24]): Toxic | Ratio IC50 (CCRF-CEM [25]): 0.2 | Ratio IC50 (A549 [26]): 4.3 | Activity (HeLa [27]): tde

From ChEMBL document CHEMBL1914330 (Eur J Med Chem, 2011)
